Assay results from ChEMBL document CHEMBL1933063, “Investigation of chalcones and benzochalcones as inhibitors of breast cancer resistance protein” (Bioorg Med Chem, 2012).

Key:
[1] = biological target: T1, Broad substrate specificity ATP-binding cassette transporter ABCG2 (Homo sapiens, UniProt Q9UNQ0); test: Inhibition of human BCRP expressed in MDCK2 cells assessed as Hoechst 33342 accumulation preincubated for 30 mins by fluorimetry; format: cell-based, MDCK-II
T1 sequence (Q9UNQ0 whole entry): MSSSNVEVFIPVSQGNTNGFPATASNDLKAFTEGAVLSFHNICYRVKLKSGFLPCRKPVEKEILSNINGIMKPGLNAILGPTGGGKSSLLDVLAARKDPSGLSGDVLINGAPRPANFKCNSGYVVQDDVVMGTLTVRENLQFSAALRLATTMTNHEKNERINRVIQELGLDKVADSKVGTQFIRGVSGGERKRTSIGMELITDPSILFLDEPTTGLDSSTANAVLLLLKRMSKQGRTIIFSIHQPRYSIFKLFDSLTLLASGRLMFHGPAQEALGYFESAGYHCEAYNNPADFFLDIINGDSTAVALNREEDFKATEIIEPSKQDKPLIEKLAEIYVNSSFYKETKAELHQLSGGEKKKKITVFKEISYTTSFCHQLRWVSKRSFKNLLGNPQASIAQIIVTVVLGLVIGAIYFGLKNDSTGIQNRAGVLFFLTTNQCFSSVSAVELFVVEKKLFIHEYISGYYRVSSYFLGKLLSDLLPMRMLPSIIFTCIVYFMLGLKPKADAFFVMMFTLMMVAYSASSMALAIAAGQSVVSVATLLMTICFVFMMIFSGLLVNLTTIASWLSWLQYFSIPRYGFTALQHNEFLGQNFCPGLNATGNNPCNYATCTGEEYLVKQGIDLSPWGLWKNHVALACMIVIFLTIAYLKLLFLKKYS
Outline: (§1)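 Cells washed three times in Krebs-HEPES buffer, about 20,000 per well, preincubated with test compound at varied concentrations for 30 min at 37 °C, 5% CO2. Hoechst 33342 then added (final 1 µM). Fluorescence (ex 355, em 460 nm) read every 60 s up to 120 min at 37 °C. KHB background subtracted, 100–109 min mean plotted, four-parameter logistic fit; ≥3 independent experiments.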

[2] = biological target: Multidrug resistance-associated protein 1 (Homo sapiens, UniProt P33527); test: Inhibition of MRP1 overexpressed in human 2008 MRP1 cells assessed as calcein AM accumulation at 10 uM by fluorimetry; format: cell-based; details: human, 2008, 10 µM
Outline: (§2)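 Calcein AM accumulation in A2780adr (P-gp) or 2008 MRP1 cells. Cells washed in Krebs-HEPES buffer, about 30,000 per well, preincubated 30 min with compound at 10 µM final. Calcein AM then added. Fluorescence (ex 485, em 520 nm) read every 60 s up to 90 min at 37 °C. Expressed as percent of vehicle control; n = 3.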

[3] = biological target: ATP-dependent translocase ABCB1 (Homo sapiens, UniProt P08183); test: Inhibition of MDR1 in human A2780adr cells assessed as calcein AM accumulation at 10 uM by fluorimetry; format: cell-based; details: a2780 adr; outline: as §2
[4] = biological target: T1, Broad substrate specificity ATP-binding cassette transporter ABCG2; test: Inhibition of BCRP in human MCF7/MX cells assessed as Hoechst 33342 accumulation preincubated for 30 mins by Fluorometry; format: cell-based; outline: as §1
[5] = test system: MDCK-II; test: Potentiation of SN-38 anticancer activity against MDCK2 cells expressing human BCRP after 72 hrs by MTT assay; format: functional, cell-based; details: Canis lupus familiaris
Outline: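 Cells seeded (1250/well MDCK, 10,000/well MCF-7) and left 6 h at 37 °C, 5% CO2. Mitoxantrone or SN-38 dose range added with or without three concentrations of modulator, then 72 h incubation. MTT added for 1 h, cells lysed in DMSO, absorbance read at 544 nm minus 710 nm. EC50 derived; parental cells as controls; three independent experiments.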

Chain of Multidrug resistance-associated protein 1 (P33527 whole entry): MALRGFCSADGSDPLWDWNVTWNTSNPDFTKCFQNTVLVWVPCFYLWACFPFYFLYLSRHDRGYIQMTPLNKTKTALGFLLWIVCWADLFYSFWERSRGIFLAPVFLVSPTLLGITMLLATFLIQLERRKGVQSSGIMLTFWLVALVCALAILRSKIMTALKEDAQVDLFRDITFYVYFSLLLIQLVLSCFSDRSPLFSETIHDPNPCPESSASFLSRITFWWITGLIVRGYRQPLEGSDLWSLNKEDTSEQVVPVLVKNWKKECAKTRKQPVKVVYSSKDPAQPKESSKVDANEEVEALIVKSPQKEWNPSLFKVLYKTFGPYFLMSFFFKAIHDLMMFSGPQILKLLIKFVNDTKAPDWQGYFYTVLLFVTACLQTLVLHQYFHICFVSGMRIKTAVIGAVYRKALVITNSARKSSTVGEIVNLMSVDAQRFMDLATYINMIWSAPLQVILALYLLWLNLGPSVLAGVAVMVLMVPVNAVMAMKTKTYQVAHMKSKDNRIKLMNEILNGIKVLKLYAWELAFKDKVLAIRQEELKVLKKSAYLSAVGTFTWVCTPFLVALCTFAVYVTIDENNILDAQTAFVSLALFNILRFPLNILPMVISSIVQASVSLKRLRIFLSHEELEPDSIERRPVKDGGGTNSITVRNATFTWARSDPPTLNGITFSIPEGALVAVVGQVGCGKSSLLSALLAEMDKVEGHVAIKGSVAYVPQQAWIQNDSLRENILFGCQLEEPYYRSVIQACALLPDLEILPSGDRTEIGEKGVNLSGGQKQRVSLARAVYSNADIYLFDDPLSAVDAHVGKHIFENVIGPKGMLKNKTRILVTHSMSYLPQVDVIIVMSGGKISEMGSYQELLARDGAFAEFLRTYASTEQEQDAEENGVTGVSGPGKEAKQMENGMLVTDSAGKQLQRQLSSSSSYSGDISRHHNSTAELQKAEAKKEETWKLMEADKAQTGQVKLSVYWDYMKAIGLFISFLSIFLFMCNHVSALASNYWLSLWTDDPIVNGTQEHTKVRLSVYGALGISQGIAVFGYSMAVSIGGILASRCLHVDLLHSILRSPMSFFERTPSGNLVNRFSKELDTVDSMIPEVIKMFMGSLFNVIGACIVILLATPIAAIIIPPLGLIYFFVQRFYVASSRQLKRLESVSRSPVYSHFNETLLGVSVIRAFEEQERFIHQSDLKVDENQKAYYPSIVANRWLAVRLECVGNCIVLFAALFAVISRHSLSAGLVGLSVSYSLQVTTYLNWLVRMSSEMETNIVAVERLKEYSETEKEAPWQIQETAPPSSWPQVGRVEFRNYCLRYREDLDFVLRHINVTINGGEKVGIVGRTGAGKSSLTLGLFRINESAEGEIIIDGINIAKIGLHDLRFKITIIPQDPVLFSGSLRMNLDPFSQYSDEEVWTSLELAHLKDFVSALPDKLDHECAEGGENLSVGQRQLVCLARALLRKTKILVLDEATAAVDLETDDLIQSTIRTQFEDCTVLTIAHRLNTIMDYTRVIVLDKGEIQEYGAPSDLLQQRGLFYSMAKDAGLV
Chain of ATP-dependent translocase ABCB1 (P08183 whole entry): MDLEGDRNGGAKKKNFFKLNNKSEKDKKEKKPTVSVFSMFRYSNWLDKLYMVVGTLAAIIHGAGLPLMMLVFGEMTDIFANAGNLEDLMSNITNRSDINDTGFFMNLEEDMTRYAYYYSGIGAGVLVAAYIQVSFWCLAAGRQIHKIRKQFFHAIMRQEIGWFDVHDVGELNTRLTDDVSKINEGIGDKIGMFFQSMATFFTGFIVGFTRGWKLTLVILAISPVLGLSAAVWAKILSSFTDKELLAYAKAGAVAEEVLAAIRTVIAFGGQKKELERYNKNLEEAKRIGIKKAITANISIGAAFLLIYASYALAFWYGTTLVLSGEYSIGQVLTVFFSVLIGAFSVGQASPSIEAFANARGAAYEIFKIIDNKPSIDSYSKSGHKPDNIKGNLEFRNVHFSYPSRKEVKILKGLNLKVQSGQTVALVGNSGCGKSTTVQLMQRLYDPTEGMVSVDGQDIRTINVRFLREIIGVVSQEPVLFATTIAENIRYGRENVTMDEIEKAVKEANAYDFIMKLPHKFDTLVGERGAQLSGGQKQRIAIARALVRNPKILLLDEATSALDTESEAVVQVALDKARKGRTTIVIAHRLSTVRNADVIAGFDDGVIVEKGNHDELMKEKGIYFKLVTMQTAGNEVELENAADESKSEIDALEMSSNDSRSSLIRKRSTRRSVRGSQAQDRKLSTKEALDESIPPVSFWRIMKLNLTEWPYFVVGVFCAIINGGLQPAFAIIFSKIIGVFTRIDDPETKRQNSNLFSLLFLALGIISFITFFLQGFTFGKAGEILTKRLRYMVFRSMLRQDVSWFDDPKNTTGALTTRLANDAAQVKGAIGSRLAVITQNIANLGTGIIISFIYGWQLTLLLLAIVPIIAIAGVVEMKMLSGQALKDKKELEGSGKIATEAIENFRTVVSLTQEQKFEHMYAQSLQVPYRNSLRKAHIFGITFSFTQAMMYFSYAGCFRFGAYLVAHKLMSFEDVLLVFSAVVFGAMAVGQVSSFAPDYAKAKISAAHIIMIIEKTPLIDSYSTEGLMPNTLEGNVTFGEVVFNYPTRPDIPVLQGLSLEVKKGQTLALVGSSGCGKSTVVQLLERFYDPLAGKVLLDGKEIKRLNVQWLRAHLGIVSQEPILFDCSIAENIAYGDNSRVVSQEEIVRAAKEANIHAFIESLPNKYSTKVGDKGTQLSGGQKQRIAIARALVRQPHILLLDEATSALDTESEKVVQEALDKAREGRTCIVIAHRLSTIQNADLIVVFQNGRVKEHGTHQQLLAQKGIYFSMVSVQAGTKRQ

For `COc1cc(OO)ccc1C(=O)/C=C/c1ccc(Cl)c(Cl)c1`, which IC50 ([1]; mdck-ii) is on record?
The IC50 was “Not Active”.

And the “inhibition (INH)” value [2]?
The value was “Not Active”.

And the “inhibition (INH)” value [3]?
The value was “Active”.

And the IC50 ([4]; mcf7/mx)?
Its IC50 is “Not Active”.

What does the source list for `COc1cccc(/C=C/C(=O)c2ccc3ccccc3c2O)c1`?
IC50 ([1]; read-out: IC50): 5.68 µM; inhibition (INH) [2]: Not Active; inhibition (INH) [3]: Active; IC50 ([4]; read-out: IC50): 11.9 µM

How did the IC50 ([1]; mdck-ii) turn out when `O=C(/C=C/c1ccccc1)c1ccc(O)cc1O` [2',4'-DIHYDROXYCHALCONE] was run?
The IC50 was “Not Active”.

What about the “inhibition (INH)” value [2] of the same compound?
Its value is “Not Active”.

And the “inhibition (INH)” value [3]?
The value was “Active”.

And the IC50 ([4]; mcf7/mx)?
The IC50 was “Not Active”.

Which IC50 ([1]; mdck-ii) does the source give for `O=C(/C=C/c1ccccc1Cl)c1ccccc1` here?
The IC50 was “Not Active”.

What about the “inhibition (INH)” value [2] of the same compound?
The value was “Not Active”.

What about the “inhibition (INH)” value [3] of the same compound?
The value was “Active”.

What about the IC50 ([4]; mcf7/mx) of the same compound?
Its IC50 is “Not Active”.

`O=C(/C=C/c1ccc(Cl)cc1)c1ccc(O)cc1O` was tested. Which IC50 ([1]; read-out: IC50) did it give?
The IC50 was 6.37 µM.

And the “inhibition (INH)” value [2]?
Its value is “Not Active”.

What about the “inhibition (INH)” value [3] of the same compound?
The value was “Active”.

What about the IC50 ([4]; read-out: IC50) of the same compound?
The IC50 was 6.07 µM.

For `COc1ccc(/C=C/C(=O)c2ccc(O)cc2O)cc1OC`, which IC50 ([1]; read-out: IC50) is on record?
Its IC50 is 0.85 µM.

And the “inhibition (INH)” value [2]?
The value was “Not Active”.

What about the “inhibition (INH)” value [3] of the same compound?
The value was “Active”.

What about the IC50 ([4]; read-out: IC50) of the same compound?
Its IC50 is 0.93 µM.

Which IC50 ([1]; read-out: IC50) does the source give for `COc1ccc(/C=C/C(=O)c2c(O)cc(OC)cc2OC)cc1` [FLAVOKAWAIN A] here?
The IC50 was 3 µM.

And the “inhibition (INH)” value [2]?
The value was “Not Active”.

And the “inhibition (INH)” value [3]?
Its value is “Active”.

And the IC50 ([4]; read-out: IC50)?
The IC50 was 5.83 µM.

Which results are given for `COc1ccc(C(=O)/C=C/c2ccc(Cl)cc2)cc1OC`?
IC50 ([1]; read-out: IC50): 1.73 µM; inhibition (INH) [2]: Not Active; inhibition (INH) [3]: Active; IC50 ([4]; read-out: IC50): 2.72 µM

What does the source list for `COc1ccc(C(=O)/C=C/c2ccccc2)c(O)c1`?
IC50 ([1]; read-out: IC50): 30.9 µM; inhibition (INH) [2]: Not Active; inhibition (INH) [3]: Active; IC50 ([4]; read-out: IC50): 31 µM

For `COc1ccc(C(=O)/C=C/c2ccc(Cl)cc2)c(OC)c1`, which IC50 ([1]; read-out: IC50) is on record?
Its IC50 is 1.13 µM.

What about the “inhibition (INH)” value [2] of the same compound?
The value was “Not Active”.

What about the “inhibition (INH)” value [3] of the same compound?
The value was “Active”.

What about the IC50 ([4]; read-out: IC50) of the same compound?
The IC50 was 3.09 µM.

Which IC50 ([1]; mdck-ii) does the source give for `O=C(/C=C/c1ccc(Cl)cc1)c1c(O)ccc2ccccc12` here?
Its IC50 is “Not Active”.

And the “inhibition (INH)” value [2]?
The value was “Not Active”.

What about the “inhibition (INH)” value [3] of the same compound?
The value was “Active”.

What about the IC50 ([4]; mcf7/mx) of the same compound?
Its IC50 is “Not Active”.

With `O=C(/C=C/c1ccccc1)c1ccccc1O` [2'-HYDROXYCHALCONE] as the compound, how does the IC50 ([1]; mdck-ii) read?
Its IC50 is “Not Active”.

And the “inhibition (INH)” value [2]?
Its value is “Not Active”.

And the “inhibition (INH)” value [3]?
Its value is “Active”.

And the IC50 ([4]; mcf7/mx)?
Its IC50 is “Not Active”.

Which results are given for `COc1ccc(/C=C/C(=O)c2c(O)ccc3ccccc23)cc1OC`?
IC50 ([1]; read-out: IC50): 0.72 µM; inhibition (INH) [2]: Not Active; inhibition (INH) [3]: Active; Activity [5]: Dose-dependent effect; IC50 ([4]; read-out: IC50): 1.84 µM

Which IC50 ([1]; read-out: IC50) does the source give for `COc1ccc(C(=O)/C=C/c2ccccc2Cl)c(O)c1` here?
Its IC50 is 3.32 µM.

What about the “inhibition (INH)” value [2] of the same compound?
Its value is “Not Active”.

And the “inhibition (INH)” value [3]?
Its value is “Active”.

And the IC50 ([4]; read-out: IC50)?
Its IC50 is 6.85 µM.

With `O=C(/C=C/c1ccc(Cl)c(Cl)c1)c1ccc2ccccc2c1O` as the compound, how does the IC50 ([1]; read-out: IC50) read?
The IC50 was 22.4 µM.

What about the “inhibition (INH)” value [2] of the same compound?
The value was “Not Active”.

What about the “inhibition (INH)” value [3] of the same compound?
The value was “Active”.

What about the IC50 ([4]; read-out: IC50) of the same compound?
The IC50 was 26.1 µM.

Which results are given for `COc1ccc(/C=C/C(=O)c2ccc(OC)c(OC)c2)cc1OC`?
IC50 ([1]; read-out: IC50): 3.8 µM; inhibition (INH) [2]: Not Active; inhibition (INH) [3]: Active; IC50 ([4]; read-out: IC50): 3.28 µM

For `COc1ccc(/C=C/C(=O)c2ccc(OC)c(OC)c2)cc1`, which IC50 ([1]; read-out: IC50) is on record?
The IC50 was 1.16 µM.

What about the “inhibition (INH)” value [2] of the same compound?
The value was “Not Active”.

What about the “inhibition (INH)” value [3] of the same compound?
Its value is “Active”.

And the IC50 ([4]; read-out: IC50)?
Its IC50 is 2.19 µM.

Which IC50 ([1]; read-out: IC50) does the source give for `COc1ccc(C(=O)/C=C/c2ccccc2Cl)cc1OC` here?
Its IC50 is 7.8 µM.

And the “inhibition (INH)” value [2]?
The value was “Not Active”.

What about the “inhibition (INH)” value [3] of the same compound?
The value was “Active”.

What about the IC50 ([4]; read-out: IC50) of the same compound?
Its IC50 is 11 µM.

What does the source list for `COc1cccc(/C=C/C(=O)c2c(O)ccc3ccccc23)c1`?
IC50 ([1]; read-out: IC50): 1.93 µM; inhibition (INH) [2]: Not Active; inhibition (INH) [3]: Active; IC50 ([4]; read-out: IC50): 1.93 µM

Which results are given for `COc1ccc(C(=O)/C=C/c2ccc(OC)c(OC)c2)c(OC)c1`?
IC50 ([1]; read-out: IC50): 1.03 µM; inhibition (INH) [2]: Not Active; inhibition (INH) [3]: Active; IC50 ([4]; read-out: IC50): 2.2 µM

What does the source list for `COc1ccc(/C=C/C(=O)c2ccc3ccccc3c2O)cc1OC`?
IC50 ([1]; read-out: IC50): 1.95 µM; inhibition (INH) [2]: Not Active; inhibition (INH) [3]: Active; IC50 ([4]; read-out: IC50): 2.5 µM

Which IC50 ([1]; mdck-ii) does the source give for `COc1ccc(/C=C/C(=O)c2ccccc2)cc1OC` here?
The IC50 was “Not Active”.

And the “inhibition (INH)” value [2]?
Its value is “Not Active”.

And the “inhibition (INH)” value [3]?
The value was “Active”.

And the IC50 ([4]; mcf7/mx)?
The IC50 was “Not Active”.
